From publication PMC3343186 (Nature, 2012)
Values belong to the molecule of their own block, whether it stands above or below them.

Columns and labels:
REV-ERBα = target: T1, REV-ERBα (Homo sapiens, UniProt P20393); format: cell-based; settings: HEK293 cells, comparison with SR9011 and SR9009
T1 sequence (P20393 284-614 limits assumed): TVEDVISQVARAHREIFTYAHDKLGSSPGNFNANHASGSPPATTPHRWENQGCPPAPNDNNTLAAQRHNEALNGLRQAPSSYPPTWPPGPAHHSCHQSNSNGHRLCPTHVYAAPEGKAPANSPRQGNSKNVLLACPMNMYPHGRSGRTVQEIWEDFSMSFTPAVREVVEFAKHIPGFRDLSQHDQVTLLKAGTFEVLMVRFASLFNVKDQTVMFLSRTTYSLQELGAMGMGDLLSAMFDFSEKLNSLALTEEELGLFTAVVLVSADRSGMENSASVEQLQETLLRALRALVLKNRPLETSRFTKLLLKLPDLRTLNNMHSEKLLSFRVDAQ

[1] = cited from earlier work
[2] = tested on: metabolic genes in DIO mice tissues; experiment: Metabolic gene expression in liver, WAT and skeletal muscle of DIO mice; format: in vivo; settings: 100mg/kg i.p. b.i.d., 30 days
Summary of the method: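 Diet-induced obese C57BL6 mice, 20 weeks old, had 14 weeks on high-fat diet (20% carbohydrate, 60% fat) and continued on it under twice-daily i.p. dosing. Liver, WAT and skeletal muscle mRNA was quantified by QPCR, normalised to Cyclophilin b. n=6-10.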

C57Bl6 mice [3] = experiment: Circadian wheel running activity under constant darkness; format: in vivo; settings: single dose 100 mg/kg i.p. at CT6
Summary of the method: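 C57Bl6 mice in wheel cages were kept 7 days on 12h:12h L:D, then moved to constant darkness. After 12 days in D:D, mice received a single i.p. injection of vehicle or test compound at CT6.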

lean C57Bl6 mice = experiment: Fasting plasma TG and Chol in lean C57Bl6 mice; format: in vivo; settings: 100 mg/kg i.p. b.i.d., 10 days
Summary of the method: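 Lean C57Bl6 mice were given 100 mg/kg i.p. twice daily at CT0 and CT12 for 10 days, then fasting plasma triglycerides and total cholesterol were measured. Mean ± s.e.m., n=6-10.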

ob/ob mice = experiment: ob/ob mice, 12-day dosing; format: in vivo; settings: 100 mg/kg i.p. b.i.d., 12-days
Summary of the method: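 Leptin-deficient ob/ob mice were dosed 100 mg/kg i.p. twice daily for 12 days. Body weight and body fat content were tracked; glucose and insulin tolerance were also assessed. Mean ± s.e.m., n=6-10.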

C57Bl6 mice [4] = experiment: Circadian locomotor activity under L:D; format: in vivo; settings: L:D 12h:12h, single injection
Summary of the method: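 Wheel-running actograms were recorded in C57Bl6 mice kept on 12:12 L:D after single i.p. injections of vehicle or test compound. The protocol was otherwise as in the constant-darkness wheel experiment. n=6-10.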

[5] = tested on: diet-induced obese C57BL6 mice; experiment: Diet-induced obese mice, 30-day treatment; format: in vivo; settings: DIO C57Bl6 mice, 100mg/kg i.p. b.i.d., 30 days
[6] = tested on: clock and metabolic genes in the liver; experiment: Circadian gene expression in liver after single dose; format: in vivo, mice
Summary of the method: (§1)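 Male C57BL6 mice, 8-10 weeks, housed on 12h:12h L:D or in constant darkness, received a single 100 mg/kg i.p. dose at CT0. Groups (n=6) were sacrificed at CT0, CT6, CT12 and CT18; tissue mRNA measured by real-time QPCR. Data double plotted; mean ± s.e.m.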

SCN explants (Per2:luc) = experiment: Bioluminescence of SCN explants from Per2:luc reporter mouse; format: cell-based; settings: 5 μM
C57Bl6 mice [7] = experiment: Comprehensive laboratory animal monitoring system; format: in vivo
Summary of the method: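 C57Bl6 mice in CLAMS cages were dosed 100 mg/kg i.p. twice daily at CT0 and CT12 for 10 days. Oxygen consumption (VO2) and RER were recorded across diurnal and nocturnal phases. Fat mass was measured by DEXA after the run. Mean ± s.e.m., n=6-10.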

Balb/c or C57Bl6 mice = experiment: Body weight and fat mass in lean mice on chronic dosing; format: in vivo
Summary of the method: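 Balb/c mice given 100 mg/kg i.p. twice daily at CT0 and CT12 for 12 days; body weight and fat mass followed over treatment. Mean ± s.e.m., n=6-10 mice.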

[8] = tested on: REV-ERB responsive genes in the liver; experiment: Expression of REV-ERB responsive genes in liver after 6-day dosing; format: in vivo, mice; settings: various doses i.p., b.i.d., 6-days
[9] = tested on: core clock genes in the hypothalamus; experiment: Core clock gene expression in hypothalamus; format: in vivo, mice
[10] = tested on: metabolic genes in skeletal muscle; experiment: Circadian gene expression in skeletal muscle after single dose; format: in vivo, mice; settings: single dose 100 mg/kg i.p. at CT0
Summary of the method: as §1

[11] = tested on: metabolic genes in white adipose tissue (WAT); experiment: Circadian gene expression in white adipose tissue after single dose; format: in vivo, mice
Summary of the method: as §1

[12] = single dose 100 mg/kg i.p. at CT0
[13] = C57Bl6 mice, 100mg/kg i.p. b.i.d., 10 days
[14] = D:D, 100 mg/kg i.p. single dose at CT0

activity in GAL4-REV-ERBα and GAL4-REV-ERBβ cotransfection assays (REV-ERBα): limited activity
Compound: CC(C)(C)OC(=O)CN(Cc1ccc(Cl)cc1)Cc1ccc([N+](=O)[O-])s1 [GSK4112]
plasma exposure [1]: no plasma exposure

expression of genes encoding enzymes involved in TG synthesis in WAT [2]: decrease in expression
Compound: CCOC(=O)N1CCC(CN(Cc2ccc(Cl)cc2)Cc2ccc([N+](=O)[O-])s2)C1 (centres unmarked) [SR9009]
Cpt1b expression in skeletal muscle [2]: induced the expression
Fasn expression in liver [2]: significant decrease
Hk1 expression in skeletal muscle [2]: induced the expression
Hmgcr expression in liver [2]: significant decrease
Pkm2 expression in skeletal muscle [2]: induced the expression
Ppargc1b expression in skeletal muscle [2]: induced the expression
Scd1 expression in liver [2]: significant decrease
Srebf2 expression in liver [2]: significant decrease
Ucp3 expression in skeletal muscle [2]: induced the expression
locomotor activity during the subject dark phase (C57Bl6 mice [3]): loss of the subsequent active period
plasma total cholesterol (lean C57Bl6 mice): reduce the levels
plasma triglycerides (lean C57Bl6 mice): reduce the levels
glucose or insulin tolerance (ob/ob mice): no significant alterations
weight gain (ob/ob mice): suppressed the degree of weight gain
delay in the onset of locomotor activity (C57Bl6 mice [4]): 1 to 3 h
decrease in plasma insulin levels (trend) [5]: 35%
decrease in plasma leptin [5]: 80%
decrease in plasma total cholesterol (Chol) ([5]; fasting): 47%
decrease in plasma triglycerides (TGs) ([5]; fasting): 12%
reduction of plasma glucose ([5]; fasting): 19%
reduction of plasma non-esterified fatty acids (NEFA) ([5]; fasting): 23%
decrease in proinflammatory cytokine IL-6 ([5]; plasma): 72%

Cyp7a1 expression in liver [6, 12]: decreased
Cyp7a1 expression in liver [8]: dose-dependently suppressed
Compound: CCCCCNC(=O)N1CCC(CN(Cc2ccc(Cl)cc2)Cc2ccc([N+](=O)[O-])s2)C1 (centres unmarked) [SR9011]
Nampt gene expression in the liver ([6]; single dose): suppressed the circadian rhythm
Nocturnin (Ccrn4l) expression in hepatic tissue ([6]; single dose): suppression
Bmal1 expression in liver [6, 12]: unaffected
Fasn expression in liver [6, 12]: phase shifted
Npas2 expression in liver [6, 12]: unaffected
Per2 expression pattern in liver [6, 12]: altered
Ppargc1a circadian expression in liver [6, 12]: suppressed
Ppargc1b circadian expression in liver [6, 12]: suppressed
Scd1 expression in liver [6, 12]: suppressed
Srebf1 expression in liver [6, 12]: suppressed
Srebf2 expression in liver [6, 12]: decreased
Hmgcr expression in liver ([6]; single dose 100 mg/kg i.p. at CT0, acute model): unaffected
amplitude of the oscillations in SCN explants (SCN explants (Per2:luc)): suppressed the amplitude
circadian oscillations in SCN explants (SCN explants (Per2:luc)): reversible inhibition of circadian oscillations
period of the oscillations in SCN explants (SCN explants (Per2:luc)): no effect on the period
increase in nocturnal food consumption (C57Bl6 mice [7]; [13]): 10%
increase in oxygen consumption (VO2) (C57Bl6 mice [7]; [13]): 5%
rate of food intake (C57Bl6 mice [7]; [13]): no effect
respiratory exchange ratio (C57Bl6 mice [7]; [13]): no change
total daily food intake (C57Bl6 mice [7]; [13]): no effect
decrease in movement (C57Bl6 mice [7]; C57Bl6 mice, 100mg/kg i.p. b.i.d., 10 days, x-axis beam breaks): 15%
fat mass (DEXA) vs. vehicle (C57Bl6 mice [7]; after 10-day CLAMS experiment): decrease in fat mass
locomotor activity during the subject dark phase (C57Bl6 mice [3]): loss of the subsequent active period
body weight and fat mass (Balb/c or C57Bl6 mice; 100mg/kg, i.p., b.i.d., 12 days): weight loss due to decreased fat mass
food intake (Balb/c or C57Bl6 mice; chronic administration, data not shown): not affected
Serpine1 expression in liver [8]: dose-dependent suppression
plasma total cholesterol (lean C57Bl6 mice): reduce the levels
plasma triglycerides (lean C57Bl6 mice): reduce the levels
delay in the onset of locomotor activity (C57Bl6 mice [4]): 1 to 3 h
circadian pattern of Rev-erbα expression in hypothalamus ([9]; D:D conditions): completely suppressed
Bmal1 expression in hypothalamus [9, 14]: left shift in the phase
Cry2 expression in hypothalamus [9, 14]: suppressed
Per2 expression amplitude in hypothalamus [9, 14]: enhanced
circadian pattern of expression of Npas2 in hypothalamus [9, 14]: completely eliminated
pattern of expression of Clock in hypothalamus [9, 14]: enhanced amplitude of the oscillation
circadian pattern of Rev-erbα expression in hypothalamus ([9]; L:D conditions): no effect
Cpt1b expression in skeletal muscle [10]: elevated
Hk1 expression in skeletal muscle [10]: increase
Pkm2 expression in skeletal muscle [10]: increase
Pppargc1b expression in skeletal muscle [10]: elevated
Ucp3 expression in skeletal muscle [10]: elevated
Nocturnin (Ccrn4l) expression in adipose tissue ([11]; single dose): suppression
Dgat1 expression in WAT [11, 12]: suppressed
Dgat 2 expression in WAT [11, 12]: suppressed
Hsl expression in WAT [11, 12]: suppressed
Mgat circadian expression in WAT [11, 12]: disturbed
Plin1 expression in WAT [11, 12]: suppressed
